Assay results published in ChEMBL document CHEMBL4038284, “Synthesis of novel quinoline-based 4,5-dihydro-1H-pyrazoles as potential anticancer, antifungal, antibacterial and antiprotozoal agents” (Eur J Med Chem, 2017).
In brackets after ≈: the same amount, converted by molar mass.

Tests used:
Escherichia coli = experiment: Antibacterial activity against Escherichia coli ATCC 25922 after 24 hrs by resazurin dye based microdilution assay; format: functional; settings: ATCC 25922, 24 h
Summary of the method: (§1)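 MIC taken as the lowest concentration giving visible inhibition and/or by resazurin (1 mg/mL). Gentamicin was the control. Run in duplicate, repeated at least three times.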

Cryptococcus neoformans [1] = experiment: Growth inhibition of Cryptococcus neoformans ATCC 32264 at 250 ug/ml incubated for 48 hrs under dark condition by broth microdilution method relative to control; format: functional; settings: ATCC 32264, 48 h, read-out: GI
Summary of the method: (§2)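 CLSI M27-A3 broth microdilution in RPMI-1640, DMSO ≤1%. Inoculum 1-5 × 10^3 CFU/mL. Incubated 48 h at 30 °C, dark. % inhibition = 100 − (OD405 test − sterility control)/(OD405 growth control − sterility control), with growth and sterility control wells. Triplicate.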

Leishmania panamensis = experiment: Antileshmanial activity against EpiR/GFP fused Leishmania panamensis MHOM/CO/87/UA140 intracellular amastigotes infected in human […] cells after 72 hrs by flow cytometric method; format: functional, cell-based; settings: MHOM/CO/87/UA140, 72 h
Summary of the method: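 PMA-treated U-937 cells (3 × 10^5 cells/mL) infected with stationary-phase GFP L. panamensis promastigotes (15:1), 3 h at 34 °C, then washed. After 24 h, compounds added at 50, 12.5, 3.125 and 0.78 µg/mL for 72 h at 37 °C. EC50 by Probit; triplicate, two experiments.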

Cryptococcus neoformans [2] = experiment: Growth inhibition of Cryptococcus neoformans ATCC 32264 at 62.5 ug/ml incubated for 48 hrs under dark condition by broth microdilution method relative to control; format: functional; settings: ATCC 32264, 48 h, read-out: GI; summary of the method: as §2
Cryptococcus neoformans [3] = experiment: Growth inhibition of Cryptococcus neoformans ATCC 32264 at 7.8 ug/ml incubated for 48 hrs under dark condition by broth microdilution method relative to control; format: functional; settings: ATCC 32264, 48 h, read-out: GI; summary of the method: as §2
Staphylococcus aureus [4] = experiment: Antibacterial activity against vancomycin-intermediate Staphylococcus aureus after 24 hrs by resazurin dye based microdilution assay; format: functional; summary of the method: as §1
U-937 = experiment: Cytotoxicity against human U937 cells after 72 hrs by MTT assay; format: cell-based; settings: u-937, 72 h
Summary of the method: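 Exponentially growing U-937 at 1 × 10^5 cells/mL in RPMI-1640 with 10% FBS were exposed to 200, 50, 12.5 and 3.125 µg/mL for 72 h at 37 °C, 5% CO2. MTT for 3 h, stopped with isopropanol/SDS, formazan read at 570 nm, blank-corrected. LC50 by Probit from % viability against untreated cells. Triplicate, at least two independent experiments.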

Staphylococcus aureus [5] = experiment: Antibacterial activity against methicillin-resistant Staphylococcus aureus ATCC 43300 after 24 hrs by resazurin dye based microdilution assay; format: functional; settings: ATCC 43300, 24 h
Summary of the method: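 Broth microdilution in Mueller Hinton broth, inoculum 5 × 10^5 – 8 × 10^5. Compound stocks diluted in MHB with 5% DMSO and 0.1% Tween 80. Incubation 24 h at 35-37 °C. MIC is the lowest concentration with visible growth inhibition and/or by resazurin (1 mg/mL) read-out. Gentamicin as control. Run in duplicate, replicated at least three times.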

Candida albicans [6] = experiment: Growth inhibition of Candida albicans ATCC 10231 at 31.25 ug/ml incubated for 48 hrs under dark condition by broth microdilution method relative to control; format: functional; settings: ATCC 10231, 48 h, read-out: GI; summary of the method: as §2
Cryptococcus neoformans [7] = experiment: Growth inhibition of Cryptococcus neoformans ATCC 32264 at 15.62 ug/ml incubated for 48 hrs under dark condition by broth microdilution method relative to control; format: functional; settings: ATCC 32264, 48 h, read-out: GI; summary of the method: as §2
Klebsiella pneumoniae [8] = experiment: Antibacterial activity against ESBL positive Klebsiella pneumoniae ATCC 700603 after 24 hrs by resazurin dye based microdilution assay; format: functional; settings: Klebsiella pneumoniae, 700603, 24 h; summary of the method: as §1
Cryptococcus neoformans [9] = experiment: Growth inhibition of Cryptococcus neoformans ATCC 32264 at 125 ug/ml incubated for 48 hrs under dark condition by broth microdilution method relative to control; format: functional; settings: ATCC 32264, 48 h, read-out: GI; summary of the method: as §2
Neisseria gonorrhoeae = experiment: Antibacterial activity against beta lactamase positive Neisseria gonorrhoeae ATCC 31426 by oxidase test; format: functional
Summary of the method: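 Agar dilution MIC on GC agar with 1% isovitalex containing increasing compound concentrations. Plates inoculated with about 1×10^4 CFU (5 µL). MIC is the lowest concentration that inhibited growth, with growth confirmed by oxidase test. Run in duplicate, repeated at least three times.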

Trypanosoma cruzi = experiment: Antitrypanosomal activity against Trypanosoma cruzi Tulahuen intracellular amastigote harboring LacZ infected in human U937 cells after 72 hrs by CPRG/Nonidet reagent based spectrophotometric method; format: functional, cell-based; settings: U-937, 72 h
Summary of the method: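 U-937 cells at 2.5 × 10^5 cells/mL in RPMI-1640 with 10% serum and 0.1 µg/mL PMA were infected with β-galactosidase-transfected Tulahuen epimastigotes at 5 parasites per cell. Infected cells were exposed to 50, 12.5, 3.125 and 0.78 µg/mL for 72 h. CPRG (100 uM) and 0.1% Nonidet P-40 were added for 3 h, read at 570 nm. EC50 by Probit. Triplicate, at least two experiments; benznidazole as reference.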

Candida albicans [10] = experiment: Growth inhibition of Candida albicans ATCC 10231 at 250 ug/ml incubated for 48 hrs under dark condition by broth microdilution method relative to control; format: functional; settings: ATCC 10231, 48 h, read-out: GI; summary of the method: as §2
Pseudomonas aeruginosa = experiment: Antibacterial activity against Pseudomonas aeruginosa ATCC 27853 after 24 hrs by resazurin dye based microdilution assay; format: functional; settings: ATCC 27853, 24 h; summary of the method: as §1
Candida albicans [11] = experiment: Growth inhibition of Candida albicans ATCC 10231 at 15.62 ug/ml incubated for 48 hrs under dark condition by broth microdilution method relative to control; format: functional; settings: ATCC 10231, 48 h, read-out: GI; summary of the method: as §2
Candida albicans [12] = experiment: Growth inhibition of Candida albicans ATCC 10231 at 3.4 ug/ml incubated for 48 hrs under dark condition by broth microdilution method relative to control; format: functional; settings: ATCC 10231, 48 h, read-out: GI
Candida albicans [13] = experiment: Antifungal activity against Candida albicans ATCC 10231 incubated for 48 hrs under dark condition by broth microdilution method; format: functional; settings: ATCC 10231, 48 h
Summary of the method: (§3)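 CLSI M27-A3 broth microdilution in RPMI-1640, DMSO ≤1%, compounds at 250-0.98 µg/mL final. Inoculum 1-5 × 10^3 CFU/mL. Incubated 48 h at 30 °C in a moist dark chamber, read at OD405. MIC80 and MIC50 taken from % inhibition dose-response curves (mean ± SEM, triplicate). Amphotericin B was the positive control.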

Staphylococcus aureus [14] = experiment: Antibacterial activity against methicillin-sensitive Staphylococcus aureus ATCC 25923 after 24 hrs by resazurin dye based microdilution assay; format: functional; settings: ATCC 25923, 24 h; summary of the method: as §1
Cryptococcus neoformans [15] = experiment: Growth inhibition of Cryptococcus neoformans ATCC 32264 at 3.4 ug/ml incubated for 48 hrs under dark condition by broth microdilution method relative to control; format: functional; settings: ATCC 32264, 48 h, read-out: GI
Candida albicans [16] = experiment: Growth inhibition of Candida albicans ATCC 10231 at 125 ug/ml incubated for 48 hrs under dark condition by broth microdilution method relative to control; format: functional; settings: ATCC 10231, 48 h, read-out: GI; summary of the method: as §2
Cryptococcus neoformans [17] = experiment: Antifungal activity against Cryptococcus neoformans ATCC 32264 incubated for 48 hrs under dark condition by broth microdilution method; format: functional; settings: ATCC 32264, 48 h; summary of the method: as §3
Cryptococcus neoformans [18] = experiment: Growth inhibition of Cryptococcus neoformans ATCC 32264 at 31.25 ug/ml incubated for 48 hrs under dark condition by broth microdilution method relative to control; format: functional; settings: ATCC 32264, 48 h, read-out: GI; summary of the method: as §2
Candida albicans [19] = experiment: Growth inhibition of Candida albicans ATCC 10231 at 7.8 ug/ml incubated for 48 hrs under dark condition by broth microdilution method relative to control; format: functional; settings: ATCC 10231, 48 h, read-out: GI; summary of the method: as §2
Klebsiella pneumoniae [20] = experiment: Antibacterial activity against carbapenemase positive Klebsiella pneumoniae BAA 1705 after 24 hrs by resazurin dye based microdilution assay; format: functional; settings: BAA 1705, 24 h; summary of the method: as §1
Plasmodium falciparum = experiment: Antiplasmodial activity against chloroquine-sensitive Plasmodium falciparum 3D7 assessed as reduction in parasitic LDH activity after 48 hrs by Malstat reagent based […] method; format: functional; settings: 3D7, 48 h
Summary of the method: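 Unsynchronized P. falciparum 3D7 at 0.5% parasitemia and 1% hematocrit in RPMI with 3% Albumax II. Exposed to 100, 25, 6.25 and 1.56 µg/mL for 48 h at 37 °C under 90% N2/5% CO2/5% O2. After three freeze-thaw cycles, LDH measured with Malstat and NBT/PES, 1 h in the dark, read at 650 nm. IC50 by Probit; triplicate, ≥2 experiments.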

Candida albicans [21] = experiment: Growth inhibition of Candida albicans ATCC 10231 at 62.5 ug/ml incubated for 48 hrs under dark condition by broth microdilution method relative to control; format: functional; settings: ATCC 10231, 48 h, read-out: GI; summary of the method: as §2

Structure (SMILES) | MIC (Escherichia coli) | inhibition of growth at 250 µg/mL (Cryptococcus neoformans [1]) | EC50 (Leishmania panamensis) | inhibition of growth at 62.5 µg/mL (Cryptococcus neoformans [2]) | inhibition of growth at 7.8 µg/mL (Cryptococcus neoformans [3]) | MIC (Staphylococcus aureus [4]) | LC50 (U-937) | MIC (Staphylococcus aureus [5]) | inhibition of growth at 31.25 µg/mL (Candida albicans [6]) | inhibition of growth at 15.62 µg/mL (Cryptococcus neoformans [7]) | MIC (Klebsiella pneumoniae [8]) | inhibition of growth at 125 µg/mL (Cryptococcus neoformans [9]) | MIC (Neisseria gonorrhoeae) | EC50 (Trypanosoma cruzi) | inhibition of growth at 250 µg/mL (Candida albicans [10]) | MIC (Pseudomonas aeruginosa) | inhibition of growth at 15.62 µg/mL (Candida albicans [11]) | inhibition of growth at 3.4 µg/mL (Candida albicans [12]) | MIC50 (Candida albicans [13]) | MIC80 (Candida albicans [13]) | also measured
Clc1cc(Cl)cc(N2N=C(c3ccccc3)CC2c2cccc(Nc3ccnc4cc(Cl)ccc34)c2)c1 (stereo not given) | > 1000 µg/mL | 7.5% | 17.8 µg/mL (≈ 32.8 µM) | 3.07% | 0% | > 1000 µg/mL | > 200 µg/mL | > 1000 µg/mL | 0% | 1.36% | > 1000 µg/mL | 3.29% | > 1000 µg/mL | 32.6 µg/mL (≈ 60 µM) | 11.2% | > 1000 µg/mL | 0% | 0% | ≥ 250 µg/mL | ≥ 250 µg/mL | MIC (Staphylococcus aureus [14]): > 1000 µg/mL; inhibition of growth at 3.4 µg/mL (Cryptococcus neoformans [15]): 0%; inhibition of growth at 125 µg/mL (Candida albicans [16]): 2.17%; MIC50 (Cryptococcus neoformans [17]): ≥ 250 µg/mL; MIC80 (Cryptococcus neoformans [17]): ≥ 250 µg/mL; inhibition of growth at 31.25 µg/mL (Cryptococcus neoformans [18]): 2.16%; inhibition of growth at 7.8 µg/mL (Candida albicans [19]): 0%; MIC (Klebsiella pneumoniae [20]): > 1000 µg/mL; EC50 (Plasmodium falciparum): 12.5 µg/mL (≈ 23.1 µM); inhibition of growth at 62.5 µg/mL (Candida albicans [21]): 0%
O=CN1N=C(c2ccc(Br)cc2)CC1c1cccc(Nc2ccnc3cc(Cl)ccc23)c1 (stereo not given) | > 1000 µg/mL | 100% | 2.41 µg/mL (≈ 4.76 µM) | 53.5% | 39.1% | > 1000 µg/mL | 0.6 µg/mL (≈ 1.19 µM) | > 1000 µg/mL | 19.2% | 44.2% | > 1000 µg/mL | 60.9% | > 1000 µg/mL | 1.24 µg/mL (≈ 2.45 µM) | 58.7% | > 1000 µg/mL | 13% | 5.76% | 250 µg/mL (≈ 494 µM) | ≥ 250 µg/mL | MIC (Staphylococcus aureus [14]): > 1000 µg/mL; inhibition of growth at 3.4 µg/mL (Cryptococcus neoformans [15]): 24.2%; inhibition of growth at 125 µg/mL (Candida albicans [16]): 31.4%; MIC50 (Cryptococcus neoformans [17]): 62.5 µg/mL (≈ 124 µM); MIC80 (Cryptococcus neoformans [17]): 250 µg/mL (≈ 494 µM); inhibition of growth at 31.25 µg/mL (Cryptococcus neoformans [18]): 44.5%; inhibition of growth at 7.8 µg/mL (Candida albicans [19]): 8.36%; MIC (Klebsiella pneumoniae [20]): > 1000 µg/mL; EC50 (Plasmodium falciparum): 15.7 µg/mL (≈ 31 µM); inhibition of growth at 62.5 µg/mL (Candida albicans [21]): 25.3%
